Data as given in ChEMBL document CHEMBL1147533, “Highly diastereoselective inverse electron demand (IED) Diels-Alder reaction mediated by chiral salen-AlCl complex: the first, target-oriented synthesis of pyranoquinolines as potential antibacterial agents” (Bioorg Med Chem Lett, 2004).

Legend:
Format in all cases: functional, organism-based
Escherichia coli [1] = experiment: In vitro antibacterial activity against Escherichia coli in test 1; ++ indicates mild activity
In short: (§1)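 Five microlitres of compound stock (about 0.2 mg) combined with bacterial suspension in Tris-buffered saline (0.8 OD at 580 nm). Mixture incubated 14 h at 14 °C, then plated on TCBS agar (thiosulphate–citrate–bile salt–sucrose) to read bactericidal activity.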

Escherichia coli [2] = experiment: In vitro antibacterial activity against Escherichia coli in test 2; ++ indicates mild activity; in short: as §1
Vibrio fluvialis [3] = experiment: In vitro antibacterial activity against Vibrio fluvialis in test 1; - indicates No activity; in short: as §1
Vibrio fluvialis [4] = experiment: In vitro antibacterial activity against Vibrio fluvialis in test 2; - indicates No activity; in short: as §1
Escherichia coli [5] = experiment: In vitro antibacterial activity of (50:50%) of compounds against Escherichia coli at a concentration of 2 mg/mL; - indicates No activity; in short: as §1
Escherichia coli [6] = experiment: n vitro antibacterial activity of (25:50%) of compounds against Escherichia coli at a concentration of 2 mg/mL; + indicates No activity; in short: as §1
Pseudomonas sp. [7] = experiment: In vitro antibacterial activity of (50:50%) of compounds against Pseudomonas species at a concentration of 2 mg/mL; - indicates No activity; in short: as §1
Pseudomonas sp. [8] = experiment: n vitro antibacterial activity of (25:50%) of compounds against Pseudomonas species at a concentration of 2 mg/mL; + indicates No activity; in short: as §1
Vibrio fluvialis [9] = experiment: In vitro antibacterial activity of (50:50%) of compounds against Vibrio fluvialis at a concentration of 2 mg/mL; - indicates No activity; in short: as §1
Vibrio fluvialis [10] = experiment: n vitro antibacterial activity of (25:50%) of compounds against Vibrio fluvialis at a concentration of 2 mg/mL; + indicates No activity; in short: as §1
Vibrio mimicus [11] = experiment: In vitro antibacterial activity of (50:50%) of compounds against Vibrio mimicus at a concentration of 2 mg/mL; - indicates No activity; in short: as §1
Vibrio mimicus [12] = experiment: n vitro antibacterial activity of (25:50%) of compounds against Vibrio mimicus at a concentration of 2 mg/mL; + indicates No activity; in short: as §1
Vibrio parahaemolyticus [13] = experiment: In vitro antibacterial activity of (50:50%) of compounds against Vibrio parahaemolyticus at a concentration of 2 mg/mL; - indicates No activity; in short: as §1
Vibrio parahaemolyticus [14] = experiment: n vitro antibacterial activity of (25:50%) of compounds against Vibrio parahaemolyticus at a concentration of 2 mg/mL; + indicates No activity; in short: as §1
Vibrio vulnificus [15] = experiment: In vitro antibacterial activity of (50:50%) of compounds against Vibrio vulnificus at a concentration of 2 mg/mL; - indicates No activity; in short: as §1
Vibrio vulnificus [16] = experiment: n vitro antibacterial activity of (25:50%) of compounds against Vibrio vulnificus at a concentration of 2 mg/mL; + indicates No activity; in short: as §1
Vibrio alginolyticus [17] = experiment: In vitro antibacterial activity of (50:50%) of compounds against Vibrio alginolyticus at a concentration of 2 mg/mL; - indicates No activity; in short: as §1
Vibrio anguillarum [18] = experiment: In vitro antibacterial activity of (50:50%) of compounds against Vibrio anguillarum at a concentration of 2 mg/mL; - indicates No activity; in short: as §1
Vibrio anguillarum [19] = experiment: n vitro antibacterial activity of (25:50%) of compounds against Vibrio anguillarum at a concentration of 2 mg/mL; + indicates No activity; in short: as §1
Vibrio alginolyticus [20] = experiment: n vitro antibacterial activity of (25:50%) of compounds against Vibrio alginolyticus at a concentration of 2 mg/mL; + indicates No activity; in short: as §1
Escherichia coli [21] = experiment: In vitro antibacterial activity against Escherichia coli at a concentration of 2 mg/mL; - indicates No activity; in short: as §1
Pseudomonas sp. [22] = experiment: In vitro antibacterial activity against Pseudomonas species at a concentration of 2 mg/mL; - indicates No activity; in short: as §1
Vibrio fluvialis [23] = experiment: In vitro antibacterial activity against Vibrio fluvialis at a concentration of 2 mg/mL; - indicates No activity; in short: as §1
Vibrio mimicus [24] = experiment: In vitro antibacterial activity against Vibrio mimicus at a concentration of 2 mg/mL; - indicates No activity; in short: as §1
Vibrio vulnificus [25] = experiment: In vitro antibacterial activity against Vibrio vulnificus at a concentration of 2 mg/mL; - indicates No activity; in short: as §1
Vibrio parahaemolyticus [26] = experiment: In vitro antibacterial activity against Vibrio parahaemolyticus at a concentration of 2 mg/mL; - indicates No activity; in short: as §1
Vibrio anguillarum [27] = experiment: In vitro antibacterial activity against Vibrio anguillarum at a concentration of 2 mg/mL; - indicates No activity; in short: as §1
Vibrio alginolyticus [28] = experiment: In vitro antibacterial activity against Vibrio alginolyticus at a concentration of 2 mg/mL; - indicates No activity; in short: as §1

c1ccc([C@H]2Nc3ccccc3[C@@H]3OCCC[C@H]23)cc1
Activity (Escherichia coli [1]): mild activity | Activity (Escherichia coli [2]): mild activity | Activity (Vibrio fluvialis [3]): Not toxic | Activity (Vibrio fluvialis [4]): Not toxic

c1ccc([C@@H]2Nc3ccccc3[C@@H]3OCCC[C@H]23)cc1.c1ccc([C@H]2Nc3ccccc3[C@@H]3OCCC[C@H]23)cc1
Activity (Escherichia coli [5]): Not toxic | Activity (Escherichia coli [6]): No activity | Activity (Pseudomonas sp. [7]): Not toxic | Activity (Pseudomonas sp. [8]): No activity | Activity (Vibrio fluvialis [9]): Not toxic | Activity (Vibrio fluvialis [10]): No activity | Activity (Vibrio mimicus [11]): Not toxic | Activity (Vibrio mimicus [12]): No activity | Activity (Vibrio parahaemolyticus [13]): Not toxic | Activity (Vibrio parahaemolyticus [14]): No activity | Activity (Vibrio vulnificus [15]): Not toxic | Activity (Vibrio vulnificus [16]): No activity | Activity (Vibrio alginolyticus [17]): Not toxic | Activity (Vibrio anguillarum [18]): Not toxic | Activity (Vibrio anguillarum [19]): No activity | Activity (Vibrio alginolyticus [20]): No activity

c1ccc([C@@H]2Nc3ccccc3[C@@H]3OCCC[C@H]23)cc1
Activity (Escherichia coli [21]): Not toxic | Activity (Pseudomonas sp. [22]): Not toxic | Activity (Vibrio fluvialis [23]): Not toxic | Activity (Vibrio mimicus [24]): Not toxic | Activity (Vibrio vulnificus [25]): Not toxic | Activity (Vibrio parahaemolyticus [26]): Not toxic | Activity (Vibrio anguillarum [27]): Not toxic | Activity (Vibrio alginolyticus [28]): Not toxic
